Reference: ChEMBL document CHEMBL2163243, “Metaproterenol, isoproterenol, and their bisdimethylcarbamate derivatives as human cholinesterase inhibitors” (J Med Chem, 2012)

Columns and labels:
[1] = biological target: T1, Cholinesterase (Homo sapiens, UniProt P06276); experiment: Inhibition of human BChE usual homozygous variant using propionylthiocholine as substrate by Ellman's method; details: TDE = time-dependent effect
Method in brief: (§1)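 Reversible inhibition of plasma BChE (phenotyped donor plasma, diluted 150 - 300 times) measured at several PTCh concentrations, with and without inhibitor (0.5 mM - 10 mM). Ellman read-out at 412 nm, DTNB 0.3 mM final, 0.1 M phosphate pH 7.4, 25 °C. Ki,app per substrate concentration from the Hunter-Downs equation by linear regression. Y-intercept gives K(I) and x-intercept gives K(S).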
Target sequence in this assay (P06276 whole entry): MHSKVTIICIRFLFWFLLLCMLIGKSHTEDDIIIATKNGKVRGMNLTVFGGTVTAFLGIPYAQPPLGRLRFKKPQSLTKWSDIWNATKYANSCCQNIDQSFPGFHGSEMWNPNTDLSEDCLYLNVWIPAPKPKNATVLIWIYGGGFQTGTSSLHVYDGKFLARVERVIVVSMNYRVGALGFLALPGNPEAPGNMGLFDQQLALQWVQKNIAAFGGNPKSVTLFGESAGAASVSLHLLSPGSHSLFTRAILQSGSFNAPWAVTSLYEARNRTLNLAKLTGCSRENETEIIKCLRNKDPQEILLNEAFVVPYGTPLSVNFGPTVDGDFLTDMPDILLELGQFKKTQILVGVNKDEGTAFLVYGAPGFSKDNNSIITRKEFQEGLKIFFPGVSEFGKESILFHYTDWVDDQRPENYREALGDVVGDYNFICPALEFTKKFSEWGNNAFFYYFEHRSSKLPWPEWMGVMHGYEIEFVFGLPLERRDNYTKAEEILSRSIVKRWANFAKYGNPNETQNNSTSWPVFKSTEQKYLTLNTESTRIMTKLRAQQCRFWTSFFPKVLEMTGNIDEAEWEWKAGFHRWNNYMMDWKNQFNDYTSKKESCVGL

[2] = biological target: T1, Cholinesterase; experiment: Inhibition of human BChE usual homozygous variant using propionylthiocholine as substrate assessed as inhibition rate constant incubated up to 30 mins prior to substrate addition by Ellman's method
Method in brief: (§2)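 BChE from heparinized human donor plasma (centrifuged supernatant, phenotyped), unpurified, diluted 150 - 300 times in phosphate buffer. Enzyme incubated ≤30 min with carbamate in 0.1 M phosphate buffer pH 7.4, 25 °C. Reaction stopped with PTCh (4.0 mM final) and residual activity read by Ellman (DTNB 0.3 mM final, 412 nm). At least three carbamate concentrations, at least two experiments. First-order constants from ln(v0/vi) vs time; ki = kmax/Ki.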
Target sequence in this assay (P06276 29-602 limits assumed, change not shown): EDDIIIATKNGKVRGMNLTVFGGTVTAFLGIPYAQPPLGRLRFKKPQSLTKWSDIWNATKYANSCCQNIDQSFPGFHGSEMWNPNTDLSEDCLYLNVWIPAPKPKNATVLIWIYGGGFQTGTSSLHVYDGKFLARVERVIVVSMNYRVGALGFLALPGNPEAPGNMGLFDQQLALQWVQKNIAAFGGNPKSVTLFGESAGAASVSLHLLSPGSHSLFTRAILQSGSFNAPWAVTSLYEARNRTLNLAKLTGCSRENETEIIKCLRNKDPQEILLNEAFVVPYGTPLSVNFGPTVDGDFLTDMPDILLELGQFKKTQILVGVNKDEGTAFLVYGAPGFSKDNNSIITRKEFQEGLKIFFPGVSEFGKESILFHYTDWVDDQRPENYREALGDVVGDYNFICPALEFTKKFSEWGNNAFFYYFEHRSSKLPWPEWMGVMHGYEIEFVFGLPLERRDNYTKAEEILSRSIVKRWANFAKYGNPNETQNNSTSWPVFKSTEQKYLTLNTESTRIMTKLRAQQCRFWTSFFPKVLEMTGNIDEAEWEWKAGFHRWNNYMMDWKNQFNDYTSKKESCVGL

[3] = biological target: T1, Cholinesterase; experiment: Inhibition of human BChE T243M/G390V mutant fluoride-resistant homozygous variant using propionylthiocholine as substrate by Ellman's method; details: TDE = time-dependent effect; method in brief: as §1
Target sequence in this assay (P06276 whole entry): as the sequence (P06276 whole entry) above

[4] = biological target: T1, Cholinesterase; experiment: Inhibition of human BChE D70G/T243M/G390V mutant atypical-fluoride resistant heterozygous variant using propionylthiocholine as substrate by Ellman's method; details: TDE = time-dependent effect; method in brief: as §1
Target sequence in this assay (P06276 whole entry): as above

[5] = biological target: T2, Acetylcholinesterase (Homo sapiens, UniProt P22303); experiment: Inhibition of human AChE using acetylthiocholine as substrate assessed as inhibition rate constant by Ellman's method
T2 sequence (P22303 whole entry): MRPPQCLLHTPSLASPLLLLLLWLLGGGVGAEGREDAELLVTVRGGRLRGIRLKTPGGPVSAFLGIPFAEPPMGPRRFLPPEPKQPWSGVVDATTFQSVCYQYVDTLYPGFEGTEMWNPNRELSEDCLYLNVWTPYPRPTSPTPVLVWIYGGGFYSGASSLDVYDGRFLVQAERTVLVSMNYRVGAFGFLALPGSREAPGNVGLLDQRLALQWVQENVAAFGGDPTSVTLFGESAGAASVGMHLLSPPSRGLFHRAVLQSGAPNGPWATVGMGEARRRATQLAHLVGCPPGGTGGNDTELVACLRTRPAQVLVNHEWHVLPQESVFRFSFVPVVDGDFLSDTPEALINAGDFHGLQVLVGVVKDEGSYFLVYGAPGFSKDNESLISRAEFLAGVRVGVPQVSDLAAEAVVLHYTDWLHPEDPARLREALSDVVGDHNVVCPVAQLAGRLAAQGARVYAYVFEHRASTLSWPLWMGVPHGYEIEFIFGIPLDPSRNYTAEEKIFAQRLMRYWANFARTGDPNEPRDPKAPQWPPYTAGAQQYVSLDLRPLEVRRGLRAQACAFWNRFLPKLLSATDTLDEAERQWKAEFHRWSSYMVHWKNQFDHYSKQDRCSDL

[6] = biological target: T1, Cholinesterase; experiment: Inhibition of human BChE D70G mutant atypical homozygous variant using propionylthiocholine as substrate by Ellman's method; details: TDE = time-dependent effect; method in brief: as §1
Target sequence in this assay (P06276 whole entry): as the sequence (P06276 whole entry) above

[7] = biological target: Cholinesterase (Homo sapiens, UniProt P06276, D98G); experiment: Inhibition of human BChE D70G mutant atypical homozygous variant using propionylthiocholine as substrate assessed as inhibition rate constant incubated up to 30 mins prior to substrate addition by Ellman's method; method in brief: as §2
Chain of Cholinesterase (Homo sapiens, UniProt P06276, D98G) (P06276 29-602 D98G limits assumed): as the sequence (P06276 29-602 limits assumed, change not shown) above, with D70G counted along it

[8] = biological target: Cholinesterase (Homo sapiens, UniProt P06276, T271M/G418V); experiment: Inhibition of human BChE T243M/G390V mutant fluoride-resistant homozygous variant using propionylthiocholine as substrate assessed as inhibition rate constant incubated up to 30 mins prior to substrate addition by Ellman's method; method in brief: as §2
Chain of Cholinesterase (Homo sapiens, UniProt P06276, T271M/G418V) (P06276 29-602 T271M/G418V limits assumed): as the sequence (P06276 29-602 limits assumed, change not shown) above, with T243M, G390V counted along it

[9] = biological target: T2, Acetylcholinesterase; experiment: Inhibition of human AChE using acetylthiocholine as substrate by Ellman's method
[10] = biological target: T1, Cholinesterase; experiment: Inhibition of human BChE D70G mutant usual-atypical heterozygous variant using propionylthiocholine as substrate by Ellman's method; details: TDE = time-dependent effect; method in brief: as §1
Target sequence in this assay (P06276 whole entry): as the sequence (P06276 whole entry) above

[11] = biological target: T1, Cholinesterase; experiment: Inhibition of human BChE D70G mutant usual-atypical heterozygous variant using propionylthiocholine as substrate assessed as inhibition rate constant incubated up to 30 mins prior to substrate addition by Ellman's method; method in brief: as §2
Target sequence in this assay (P06276 29-602 limits assumed): as the sequence (P06276 29-602 limits assumed, change not shown) above

[12] = biological target: T1, Cholinesterase; experiment: Inhibition of human BChE D70G/T243M/G390V mutant atypical-fluoride resistant heterozygous variant using propionylthiocholine as substrate assessed as inhibition rate constant incubated up to 30 mins prior to substrate addition by Ellman's method; method in brief: as §2
Target sequence in this assay (P06276 29-602 limits assumed): as the sequence (P06276 29-602 limits assumed, change not shown) above

[13] = species on record: Homo sapiens; experiment: Selectivity ratio of apparent dissociation constant for enzyme-inhibitor complex for human AChE to apparent dissociation constant for enzyme-inhibitor complex for human BChE T243M/G390V mutant fluoride-resistant homozygous variant
Method in brief: (§3)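 Human plasma BChE (phenotyped variants) and hemolysed erythrocyte AChE were used unpurified, with plasma diluted 150-300x and erythrocytes 600x. Activity was read by the Ellman method at 412 nm (DTNB 0.3 mM final) in 0.1 M phosphate, pH 7.4, 25 °C. Substrate was PTCh for BChE and ATCh for AChE, each at several concentrations, with inhibitor at 0.5-10 mM. Ki is the y-intercept of a Hunter-Downs linear regression.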

[14] = biological target: T1, Cholinesterase; experiment: Binding affinity to human BChE D70G mutant atypical homozygous variant relative to terbutaline
Target sequence in this assay (P06276 whole entry): as the sequence (P06276 whole entry) above

[15] = species on record: Homo sapiens; experiment: Selectivity ratio of apparent dissociation constant for enzyme-inhibitor complex for human AChE to apparent dissociation constant for enzyme-inhibitor complex for human BChE D70G mutant atypical homozygous variant; method in brief: as §3

Compound	inhibition [1]	bimolecular inhibition rate constant (ki) [2] [×10³ /M/min]	inhibition [3]	inhibition [4]	Inhibition rate constant [5] [×10³ /M/min]	inhibition [6]	bimolecular inhibition rate constant (ki) [7] [×10³ /M/min]	bimolecular inhibition rate constant (ki) [8] [×10³ /M/min]	Ki [9] [µM]	inhibition [10]	bimolecular inhibition rate constant (ki) [11] [×10³ /M/min]	Carbamylation rate constant (ki) [12] [×10³ /M/min]	Selectivity ratio [13]	Ratio [14]	Selectivity ratio [15]
CC(C)NCC(O)c1cc(OC(=O)N(C)C)cc(OC(=O)N(C)C)c1.Cl (racemic)	tde	2200	tde	tde	2.3	tde	40	600	710	tde	1400	440			
CC(C)NCC(O)c1ccc(OC(=O)N(C)C)c(OC(=O)N(C)C)c1.Cl (racemic)	tde	200	tde	tde	2.5	tde	21	140	1400	tde	160	87			
CC(C)NC[C@H](O)c1ccc(OC(=O)N(C)C)c(OC(=O)N(C)C)c1.Cl		340			2.7		31	150	1200		210	100			
CC(C)NC[C@H](O)c1cc(OC(=O)N(C)C)cc(OC(=O)N(C)C)c1.Cl		3200			4.7		76	1100	390		2200	550			
CC(C)NCC(O)c1ccc(O)c(O)c1 (racemic)													4	2	4
CC(C)NCC(O)c1cc(O)cc(O)c1 (racemic)													4		4
